Assay outcomes from PubChem.
EWS-Fli inh: inhibitors of EWS/Fli oncoprotein transcriptional activity; 0.67% of 350,000 active; inhibition, % at 12.6 µM; A673 NR0B1-luciferase reporter, viability-normalised;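 active = mean inhibition of at least 50% after viability correction, with every replicate also passing that limit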;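 note: firefly luciferase signal divided by Alamar Blue viability fluorescence both relative to DMSO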
N-glyco inh: N-linked glycosylation inhibition; D54 ERlucT glycosylation luciferase reporter, 24 h; percent of 100 nM tunicamycin response; reporter increase, % at 12.5 µM; 0.23% of 360,000 active; AID 588692;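 active = mean luciferase reporter signal, scaled so untreated is 0 and the glycosylation-blocking control 100, at or above a set limit in every replicate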;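 note: luciferase carries N-glycosylation sites so blocking glycosylation raises the light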
PAX8 reporter: lowers PAX8-driven luciferase in RMG-I cells; inhibition, % at 12.6 µM; RMG-I TPO-luciferase reporter, SteadyGlo, 24 h; 1.2% of 360,000 active;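 active = mean replicate inhibition at least 60% with every replicate also reaching 60%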;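 note: luciferase light reporting Pax8 driven TPO promoter activity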
AF4-AF9 inh: MLL-AF4/AF9 protein interaction inhibition. P42568. AlphaScreen, biotin-AF4 peptide binding to FLAG-AF9. inhibition, % at 10 µM. 0.47% of 350,000 active. AID 651704;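 active = every replicate reaching a set inhibition limit, whatever the replicate mean, cut at about 25% in these data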
Target sequence (P42568 whole entry, looked up): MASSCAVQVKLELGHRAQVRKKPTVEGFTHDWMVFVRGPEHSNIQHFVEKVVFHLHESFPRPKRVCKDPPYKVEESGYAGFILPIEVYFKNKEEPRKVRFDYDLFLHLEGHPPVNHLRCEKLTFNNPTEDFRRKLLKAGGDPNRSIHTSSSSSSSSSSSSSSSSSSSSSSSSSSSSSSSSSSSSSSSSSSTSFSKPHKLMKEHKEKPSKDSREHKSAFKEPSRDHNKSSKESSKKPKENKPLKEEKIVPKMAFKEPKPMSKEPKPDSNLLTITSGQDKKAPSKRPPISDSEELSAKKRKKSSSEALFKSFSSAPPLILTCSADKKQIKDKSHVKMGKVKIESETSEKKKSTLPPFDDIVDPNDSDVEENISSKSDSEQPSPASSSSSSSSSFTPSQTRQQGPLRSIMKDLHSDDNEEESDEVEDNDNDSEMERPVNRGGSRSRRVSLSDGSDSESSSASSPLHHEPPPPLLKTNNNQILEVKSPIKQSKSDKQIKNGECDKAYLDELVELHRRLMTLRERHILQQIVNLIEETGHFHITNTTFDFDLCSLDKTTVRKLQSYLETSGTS
Env fusion inh: blocks HIV Env-driven cell-cell fusion | 1.1% of 360,000 active | inhibition, % at 12.3 µM | HeLa-JRFL Env/CEM21 cell fusion, luciferase;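 active = mean replicate inhibition score of at least 50 and every replicate individually at or above 50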
FN deposit inh: fibronectin deposition inhibition; inhibition, % at 12.6 µM; AH1F fibroblasts, Alexa488-fibronectin deposition fluorescence, overnight; AID 743247; 0.086% of 350,000 active;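 active = mean inhibition across replicates of 30% or more, regardless of how many single replicates reach that level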
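Schedule: 1 h cell adhesion before compound, then overnight fibronectin incubation; test system: AH1F fibroblast monolayer depositing Alexa488-labelled fibronectin into matrix; quantity: 10000 AH1F cells per well; probe or stimulus: fluorescent fibronectin at 24 nM final; signal: fluorescence, ex 485 nm, em 525 nm; evaluation: percent inhibition as loss of matrix-bound fibronectin fluorescence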
A number is an active result; [ ] = remark or other dose. A selection: hits, their analogues and other compounds. The true share with any hit is near 2.5%.

Results for Cc1cc(C)c(S(=O)(=O)N(C)CC(=O)N2CCCC2)c(C)c1 ?
EWS-Fli inh: inactive; N-glyco inh: 34; PAX8 reporter: inactive; AF4-AF9 inh: inactive; Env fusion inh: inactive; FN deposit inh: inactive

What do the screens show for `CCCNC(=O)C[C@@H]1C[C@@H]2c3cc(NC(=O)Cc4ccncc4)ccc3O[C@@H]2[C@H](CO)O1`?
EWS-Fli inh: inactive; PAX8 reporter: inactive; Env fusion inh: 91[16.7 µM]; FN deposit inh: inactive

How did COc1ccc2c3c([nH]c2c1)[C@H](CO)N(C(=O)C1CCC1)CC31CCN(C)CC1 do in these assays?
EWS-Fli inh: inactive; PAX8 reporter: inactive; AF4-AF9 inh: inactive

How did Cc1ccc(C)c(OCC(=O)Nc2c[nH]c(=O)[nH]c2=O)c1 do in these assays?
EWS-Fli inh: inactive; N-glyco inh: inactive; PAX8 reporter: inactive; AF4-AF9 inh: inactive; Env fusion inh: 57; FN deposit inh: inactive

How did Cc1ccc(S(=O)(=O)N(C)C[C@H]2OCCCC[C@H](C)Oc3ccc(NC(=O)Cc4ccccc4)cc3C(=O)N([C@@H](C)CO)C[C@H]2C)cc1 do in these assays?
EWS-Fli inh: inactive; PAX8 reporter: inactive; AF4-AF9 inh: inactive; Env fusion inh: inactive; FN deposit inh: inactive

How did C[C@H]1CN([C@@H](C)CO)C(=O)Cc2cc(N(C)C)ccc2O[C@H]1CN(C)Cc1ccc(Cl)c(Cl)c1 do in these assays?
EWS-Fli inh: inactive; PAX8 reporter: inactive; Env fusion inh: 58[16.7 µM]; FN deposit inh: inactive

How did COc1ccc(NC(=O)N2CCCCN3[C@H](C2)[C@H](c2ccc(C#Cc4ccccc4)cc2)[C@@H]3CO)cc1 do in these assays?
EWS-Fli inh: inactive; PAX8 reporter: inactive

What do the screens show for `Cc1noc(C)c1NC(=O)Nc1ccc2c(c1)C(=O)N([C@H](C)CO)C[C@H](C)[C@H](CN(C)C(=O)C1CCCCC1)OCCCC[C@H](C)O2`?
EWS-Fli inh: inactive; PAX8 reporter: inactive; AF4-AF9 inh: inactive; Env fusion inh: inactive

What do the screens show for `Cc1cccc(OCC(=O)Nc2nonc2NC(=O)COc2cccc(C)c2)c1`?
N-glyco inh: inactive; Env fusion inh: inactive; FN deposit inh: inactive

How did Cc1ccc(-c2ccc3c(c2)O[C@H](CN(C)C(=O)C2CCCCC2)[C@@H](C)CN([C@@H](C)CO)S3(=O)=O)cc1 do in these assays?
EWS-Fli inh: inactive; Env fusion inh: inactive; FN deposit inh: inactive

Results for COc1ccc(S(=O)(=O)Nc2ccc3c(c2)CC(=O)N([C@H](C)CO)C[C@H](C)[C@H](CN(C)Cc2ccc4c(c2)OCO4)O3)cc1 ?
EWS-Fli inh: inactive; AF4-AF9 inh: inactive; Env fusion inh: inactive; FN deposit inh: inactive

Results for COc1ccc(C#Cc2ccc([C@H]3[C@@H](CO)N4CCCCN(Cc5ccccc5F)C[C@H]34)cc2)cc1 ?
EWS-Fli inh: inactive; PAX8 reporter: inactive; AF4-AF9 inh: 29; FN deposit inh: inactive

Results for Cc1ccc(S(=O)(=O)N[C@H]2C=C[C@H](CC(=O)N3CCC(Cc4ccccc4)CC3)O[C@H]2CO)cc1 ?
EWS-Fli inh: inactive; PAX8 reporter: inactive; AF4-AF9 inh: inactive; Env fusion inh: 76[16.7 µM]

How did COc1ccc(N=Nc2ccc(N)nc2N)cc1 do in these assays?
EWS-Fli inh: inactive; N-glyco inh: inactive; PAX8 reporter: inactive; AF4-AF9 inh: inactive; Env fusion inh: inactive; FN deposit inh: inactive

Results for Cc1ccc(S(=O)(=O)N2CCCCC2)cc1NC(=O)Cn1ncc(Cl)c(Cl)c1=O ?
EWS-Fli inh: 75.0; N-glyco inh: inactive; PAX8 reporter: 99.3; AF4-AF9 inh: inactive; Env fusion inh: inactive; FN deposit inh: inactive

How did CO[C@H]1CN(C)C(=O)c2cc(NC(=O)C3CCCC3)ccc2OC[C@H](C)N(C)C[C@@H]1C do in these assays?
EWS-Fli inh: inactive; PAX8 reporter: inactive; AF4-AF9 inh: inactive; FN deposit inh: inactive

How did CC=Cc1ccc2n(c1=O)C[C@H]1[C@H](CO)[C@@H](C(=O)NC3CCC3)N(CCC)[C@@H]21 (mixture of isomers) do in these assays?
EWS-Fli inh: inactive; AF4-AF9 inh: inactive

What do the screens show for `COc1ccc(S(=O)(=O)Nc2ccc3c(c2)C(=O)N([C@@H](C)CO)C[C@H](C)[C@H](CN(C)S(=O)(=O)c2cccs2)OCCCC[C@H](C)O3)cc1`?
EWS-Fli inh: inactive; PAX8 reporter: inactive; AF4-AF9 inh: inactive; Env fusion inh: inactive; FN deposit inh: inactive

How did c1cc(SC2CCCCC2)cc(-c2nc3cnccn3c2NC2CCCCC2)c1 do in these assays?
EWS-Fli inh: inactive; N-glyco inh: inactive; PAX8 reporter: inactive; AF4-AF9 inh: inactive; Env fusion inh: 59; FN deposit inh: inactive

Results for N#CC1=C(N)N2C(=C(C#N)C1c1cccc(Br)c1)Nc1ccccc12 (stereo not drawn) ?
EWS-Fli inh: inactive; N-glyco inh: inactive; PAX8 reporter: inactive; AF4-AF9 inh: inactive; Env fusion inh: 65; FN deposit inh: inactive

How did CCS(=O)(=O)Nc1ccc2c(c1)C(=O)N(C)[C@@H]1CC[C@H](CC(=O)N3CCOCC3)O[C@@H]1CO2 do in these assays?
EWS-Fli inh: inactive; PAX8 reporter: inactive; AF4-AF9 inh: inactive; Env fusion inh: inactive; FN deposit inh: inactive

How did COC(=O)C[C@@H]1C[C@@H]2c3cc(NC(=O)Nc4ccc(F)cc4)ccc3O[C@@H]2[C@@H](CO)O1 do in these assays?
EWS-Fli inh: inactive; PAX8 reporter: inactive; Env fusion inh: inactive; FN deposit inh: inactive

Results for C[C@H]1CN([C@@H](C)CO)C(=O)Cc2cc(NS(C)(=O)=O)ccc2O[C@H]1CN(C)S(=O)(=O)c1ccc(Cl)cc1 ?
EWS-Fli inh: inactive; PAX8 reporter: inactive; AF4-AF9 inh: inactive; Env fusion inh: inactive

Results for Cc1cccc2c(N)c3c(nc12)CCCC3 (tested in a mixture with another compound) ?
EWS-Fli inh: inactive; N-glyco inh: inactive; PAX8 reporter: inactive; AF4-AF9 inh: inactive; Env fusion inh: inactive; FN deposit inh: inactive

How did CCC(=O)N1CCN(c2ccc(-n3c(=O)ccc4cnc5ccc(-c6cnc7ccccc7c6)cc5c43)cc2C(F)(F)F)CC1 do in these assays?
EWS-Fli inh: inactive; PAX8 reporter: 71; AF4-AF9 inh: inactive; Env fusion inh: 59

How did O=C(CN1CCOCC1)N1CC2(C1)[C@H](c1ccccc1)[C@@H](CO)N2Cc1ccccc1 do in these assays?
EWS-Fli inh: inactive; AF4-AF9 inh: inactive; FN deposit inh: inactive

How did CCOC(=O)c1csc(NC(=O)c2cc3ccccc3o2)n1 do in these assays?
EWS-Fli inh: 59; N-glyco inh: inactive; PAX8 reporter: inactive; AF4-AF9 inh: inactive; Env fusion inh: inactive; FN deposit inh: inactive

How did Cc1ccc2c(c1)NC(=O)[C@@]1(C)[C@@H](c3ccccc3)[C@H]3COc4ccccc4[C@@H]3N1C2=O do in these assays?
EWS-Fli inh: inactive; N-glyco inh: 36; PAX8 reporter: inactive; AF4-AF9 inh: inactive; Env fusion inh: inactive; FN deposit inh: inactive

Results for CO[C@H](CN(C)C(=O)c1ccc2c(c1)OCO2)[C@@H](C)CN([C@H](C)CO)S(=O)(=O)c1ccccc1 ?
EWS-Fli inh: inactive; AF4-AF9 inh: inactive; FN deposit inh: inactive
